From ChEMBL document CHEMBL4196006, “Aryl thiosemicarbazones for the treatment of trypanosomatidic infections” (Eur J Med Chem, 2018)
Activity calls are given as the source filed them. The calls are words filed in the database; no cut-off is given here.

How the values were obtained:
[1] = Cytotoxicity against human U2OS cells assessed as viable cells at 50 uM after 72 hrs by MTT assay relative to control; assay type: cell-based; details: read-out: Activity
[2] = Cytotoxicity against human 786-O cells assessed as inhibition of mitochondrial viability at 10 uM after 6 hrs by CMXRos staining based assay relative to control; assay type: cell-based, 786-0; details: read-out: INH
Procedure, shortened: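 Mitochondrial toxicity monitored by MitoTracker Red CMXRos uptake and high-content imaging; compound at 10 μM, triplicate.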

[3] = test system: Trypanosoma brucei; test: Antitrypanosomal activity against Trypanosoma brucei Lister 427 bloodstream form assessed as parasite growth inhibition at 50 uM after 72 hrs by SYBR Green assay relative to control; assay type: functional
[4] = biological target: T1, Pteridine reductase, putative (Trypanosoma brucei) (UniProt Q581W1); test: Inhibition of Trypanosoma brucei PTR1 at 50 uM using H2B as substrate in presence of NADPH by photometric analysis relative to control
T1 sequence (whole entry): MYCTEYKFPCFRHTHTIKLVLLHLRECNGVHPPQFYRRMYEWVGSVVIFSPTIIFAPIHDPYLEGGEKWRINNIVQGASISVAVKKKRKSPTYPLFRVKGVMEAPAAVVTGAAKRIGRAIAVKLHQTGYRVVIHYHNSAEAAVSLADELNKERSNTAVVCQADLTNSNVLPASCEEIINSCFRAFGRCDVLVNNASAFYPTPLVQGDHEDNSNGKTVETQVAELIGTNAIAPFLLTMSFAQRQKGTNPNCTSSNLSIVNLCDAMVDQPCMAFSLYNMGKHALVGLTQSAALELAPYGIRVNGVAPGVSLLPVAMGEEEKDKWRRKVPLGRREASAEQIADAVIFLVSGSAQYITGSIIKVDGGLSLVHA

[5] = test system: Leishmania infantum; test: Antileishmanial activity against Leishmania infantum amastigote form assessed as parasite growth inhibition at 50 uM after 72 hrs by steady-Glo reagent based assay relative to control; assay type: functional; details: read-out: GI
Procedure, shortened: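 Intramacrophage L. infantum amastigotes in THP-1-derived macrophages, tested at 50 μM or in dose-response. Plates held 72 h at 37 °C, 5% CO2. Medium was replaced by PBS, macrophages lysed, and parasites read by Steady-Glo luminescence. High-content imaging gave host cell number, infection ratio (infected/total cells) and parasites per infected cell. Values are means of at least two independent experiments.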

[6] = test system: Trypanosoma brucei; test: Potentiation of methotrexate-induced antitrypanosomal activity against Trypanosoma brucei Lister 427 bloodstream form at 10 uM after 72 hrs by resazurin dye-based assay relative to control; assay type: functional
[7] = Cytotoxicity against human WI38 cells assessed as growth inhibition at 10 uM after 48 hrs by CellTiter-Glo assay relative to control; values are per cent of control; details: WI38 cells
[8] = test system: Trypanosoma cruzi; test: Antitrypanosomal activity against Trypanosoma cruzi amastigote form infected in human U2OS cells assessed as parasite growth inhibition at 50 uM after 72 hrs relative to control; assay type: functional; details: for inhibition of growth at 50 µM: read-out: GI
Procedure, shortened: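 U2OS monolayers grown for 24 h, then infected with tissue-derived trypomastigotes of T. cruzi Y strain. Compounds were added 24 h after infection at 50 μM (single-point) or in dose-response, with 72 h exposure. Plates were fixed, stained and analysed by high-content imaging; activity was normalized to infected and non-infected controls. Means of at least two experiments; benznidazole as reference.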

[9] = biological target: CYP3A4 (Homo sapiens, UniProt P08684); test: Inhibition of human microsomal CYP3A4 expressed in baculovirus infected BTI-TN-5B1-4 cells at 10 uM incubated for 30 mins by luciferase assay relative to control; assay type: ADME
Procedure, shortened: (§1)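 CYP1A2, 2C9, 2C19, 2D6 and 3A4 in microsomes from baculovirus-infected insect cells, each with a P450-Glo luminogenic substrate. Inhibition read as loss of light; single-point at 10 μM, triplicate.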

[10] = biological target: CYP2D6 (Homo sapiens, UniProt P10635); test: Inhibition of human microsomal CYP2D6 expressed in baculovirus infected BTI-TN-5B1-4 cells at 10 uM incubated for 30 mins by luciferase assay relative to control; assay type: ADME; procedure, shortened: as §1
[11] = biological target: hERG (KCNH2) (Homo sapiens, UniProt Q12809); test: Inhibition of human ERG at 10 uM incubated for 2 hrs by fluorescence polarisation assay relative to control
[12] = biological target: Aurora kinase B (Homo sapiens, UniProt Q96GD4); test: Inhibition of recombinant full-length human aurora B kinase expressed in baculovirus system at 10 uM using MBP as substrate incubated for 45 mins by ADP-glo kinase assay; details: probe MBP
Procedure, shortened: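 Aurora B activity measured as ADP formation via coupled luciferase ADP-Glo luminescence; single-point at 10 μM, triplicate.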

[13] = biological target: CYP2C9 (Homo sapiens, UniProt P11712); test: Inhibition of human microsomal CYP2C9 expressed in baculovirus infected BTI-TN-5B1-4 cells at 10 uM incubated for 30 mins by luciferase assay relative to control; assay type: ADME; procedure, shortened: as §1
[14] = test system: Trypanosoma brucei; test: Antitrypanosomal activity against Trypanosoma brucei Lister 427 bloodstream form at 10 uM after 72 hrs by resazurin dye-based assay relative to control; assay type: functional
[15] = test system: Trypanosoma brucei; test: Potentiation of methotrexate-induced antitrypanosomal activity against Trypanosoma brucei Lister 427 bloodstream form at 10 uM after 72 hrs by resazurin dye-based assay; assay type: functional
[16] = biological target: CYP2C19 (Homo sapiens, UniProt P33261); test: Inhibition of human microsomal CYP2C19 expressed in baculovirus infected BTI-TN-5B1-4 cells at 10 uM incubated for 30 mins by luciferase assay relative to control; assay type: ADME; procedure, shortened: as §1
[17] = biological target: T2, CYP1A2 (Homo sapiens, UniProt P05177); test: Inhibition of human microsomal CYP1A2 expressed in baculovirus infected BTI-TN-5B1-4 cells at 10 uM incubated for 30 mins by luciferase assay relative to control; assay type: ADME; procedure, shortened: as §1
T2 sequence (P05177 whole entry): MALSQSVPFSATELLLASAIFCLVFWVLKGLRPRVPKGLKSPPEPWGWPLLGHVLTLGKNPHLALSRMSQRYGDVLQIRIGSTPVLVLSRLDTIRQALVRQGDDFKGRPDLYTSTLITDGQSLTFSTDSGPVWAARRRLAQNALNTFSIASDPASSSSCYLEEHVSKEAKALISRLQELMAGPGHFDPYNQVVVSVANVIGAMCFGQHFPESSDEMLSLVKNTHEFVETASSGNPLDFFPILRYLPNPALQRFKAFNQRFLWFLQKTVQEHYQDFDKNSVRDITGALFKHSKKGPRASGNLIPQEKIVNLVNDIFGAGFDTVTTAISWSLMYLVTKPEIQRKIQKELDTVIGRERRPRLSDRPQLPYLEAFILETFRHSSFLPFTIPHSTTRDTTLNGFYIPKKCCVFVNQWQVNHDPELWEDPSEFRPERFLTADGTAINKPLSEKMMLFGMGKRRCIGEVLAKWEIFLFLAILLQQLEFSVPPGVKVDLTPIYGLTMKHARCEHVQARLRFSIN

[18] = Cytotoxicity against human THP1 cells assessed as viable cells at 100 uM after 72 hrs by MTT assay relative to control; assay type: cell-based, THP-1; details: read-out: Activity
Procedure, shortened: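 THP-1-derived macrophages exposed to compounds for 72 h, tested at 100 μM or in dose-response; viability read by MTT colorimetric assay.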

[19] = Cytotoxicity against human A549 cells assessed as growth inhibition at 10 uM after 48 hrs by CellTiter-Glo assay relative to control; values are per cent of control; details: A549 cells
[20] = biological target: T3, Pteridine reductase 1 (Leishmania major) (UniProt Q01782); test: Inhibition of Leishmania major PTR1 at 50 uM using H2B as substrate in presence of NADPH by photometric analysis relative to control
T3 sequence (whole entry): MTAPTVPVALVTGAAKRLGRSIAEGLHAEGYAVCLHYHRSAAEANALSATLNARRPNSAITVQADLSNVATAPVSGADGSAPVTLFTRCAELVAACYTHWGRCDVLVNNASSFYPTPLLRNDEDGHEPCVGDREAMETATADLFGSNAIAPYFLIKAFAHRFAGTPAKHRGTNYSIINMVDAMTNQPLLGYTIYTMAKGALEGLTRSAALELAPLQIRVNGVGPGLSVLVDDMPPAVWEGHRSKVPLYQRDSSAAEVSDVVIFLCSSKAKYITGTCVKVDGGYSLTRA

Sequence of CYP2D6 (P10635 whole entry): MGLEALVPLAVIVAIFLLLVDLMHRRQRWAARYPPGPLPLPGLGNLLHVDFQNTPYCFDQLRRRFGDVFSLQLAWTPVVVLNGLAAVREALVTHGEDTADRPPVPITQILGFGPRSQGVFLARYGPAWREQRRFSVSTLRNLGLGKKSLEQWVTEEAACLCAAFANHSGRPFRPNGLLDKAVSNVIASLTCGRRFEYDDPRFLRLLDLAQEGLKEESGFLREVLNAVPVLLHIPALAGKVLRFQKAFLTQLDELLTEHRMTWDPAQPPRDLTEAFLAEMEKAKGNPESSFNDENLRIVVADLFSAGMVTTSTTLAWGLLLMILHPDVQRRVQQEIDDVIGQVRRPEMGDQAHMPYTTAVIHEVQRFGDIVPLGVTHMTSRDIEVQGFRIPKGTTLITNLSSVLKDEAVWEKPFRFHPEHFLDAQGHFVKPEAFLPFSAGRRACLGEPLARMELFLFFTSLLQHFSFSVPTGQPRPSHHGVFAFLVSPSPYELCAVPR
Sequence of CYP3A4 (P08684 whole entry): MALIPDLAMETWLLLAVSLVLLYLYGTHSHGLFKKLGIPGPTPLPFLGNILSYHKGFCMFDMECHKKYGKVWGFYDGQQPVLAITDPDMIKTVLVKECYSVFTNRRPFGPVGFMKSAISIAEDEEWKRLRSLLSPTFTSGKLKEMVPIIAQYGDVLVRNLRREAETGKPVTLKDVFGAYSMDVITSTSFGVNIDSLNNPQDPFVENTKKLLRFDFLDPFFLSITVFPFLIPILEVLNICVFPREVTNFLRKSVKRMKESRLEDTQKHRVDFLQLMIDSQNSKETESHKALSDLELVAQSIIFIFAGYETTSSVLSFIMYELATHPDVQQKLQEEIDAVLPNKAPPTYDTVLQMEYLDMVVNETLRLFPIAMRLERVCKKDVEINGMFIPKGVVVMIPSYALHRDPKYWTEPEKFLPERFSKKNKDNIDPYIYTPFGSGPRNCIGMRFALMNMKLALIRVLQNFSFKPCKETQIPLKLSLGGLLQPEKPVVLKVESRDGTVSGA
Sequence of CYP2C19 (P33261 whole entry): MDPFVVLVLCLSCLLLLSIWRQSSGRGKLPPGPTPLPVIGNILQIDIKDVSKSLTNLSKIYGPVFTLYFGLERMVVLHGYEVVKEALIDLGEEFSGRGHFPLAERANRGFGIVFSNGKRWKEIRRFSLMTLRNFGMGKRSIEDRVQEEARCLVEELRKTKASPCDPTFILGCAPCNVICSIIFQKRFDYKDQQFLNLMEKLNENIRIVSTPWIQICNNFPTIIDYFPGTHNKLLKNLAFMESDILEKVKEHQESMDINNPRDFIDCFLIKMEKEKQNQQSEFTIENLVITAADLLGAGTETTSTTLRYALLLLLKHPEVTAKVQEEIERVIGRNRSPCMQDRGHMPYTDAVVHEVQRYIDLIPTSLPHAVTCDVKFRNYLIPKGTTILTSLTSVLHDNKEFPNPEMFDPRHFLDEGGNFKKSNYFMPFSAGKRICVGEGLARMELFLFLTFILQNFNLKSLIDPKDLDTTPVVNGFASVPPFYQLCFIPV
Sequence of hERG (KCNH2) (Q12809 whole entry): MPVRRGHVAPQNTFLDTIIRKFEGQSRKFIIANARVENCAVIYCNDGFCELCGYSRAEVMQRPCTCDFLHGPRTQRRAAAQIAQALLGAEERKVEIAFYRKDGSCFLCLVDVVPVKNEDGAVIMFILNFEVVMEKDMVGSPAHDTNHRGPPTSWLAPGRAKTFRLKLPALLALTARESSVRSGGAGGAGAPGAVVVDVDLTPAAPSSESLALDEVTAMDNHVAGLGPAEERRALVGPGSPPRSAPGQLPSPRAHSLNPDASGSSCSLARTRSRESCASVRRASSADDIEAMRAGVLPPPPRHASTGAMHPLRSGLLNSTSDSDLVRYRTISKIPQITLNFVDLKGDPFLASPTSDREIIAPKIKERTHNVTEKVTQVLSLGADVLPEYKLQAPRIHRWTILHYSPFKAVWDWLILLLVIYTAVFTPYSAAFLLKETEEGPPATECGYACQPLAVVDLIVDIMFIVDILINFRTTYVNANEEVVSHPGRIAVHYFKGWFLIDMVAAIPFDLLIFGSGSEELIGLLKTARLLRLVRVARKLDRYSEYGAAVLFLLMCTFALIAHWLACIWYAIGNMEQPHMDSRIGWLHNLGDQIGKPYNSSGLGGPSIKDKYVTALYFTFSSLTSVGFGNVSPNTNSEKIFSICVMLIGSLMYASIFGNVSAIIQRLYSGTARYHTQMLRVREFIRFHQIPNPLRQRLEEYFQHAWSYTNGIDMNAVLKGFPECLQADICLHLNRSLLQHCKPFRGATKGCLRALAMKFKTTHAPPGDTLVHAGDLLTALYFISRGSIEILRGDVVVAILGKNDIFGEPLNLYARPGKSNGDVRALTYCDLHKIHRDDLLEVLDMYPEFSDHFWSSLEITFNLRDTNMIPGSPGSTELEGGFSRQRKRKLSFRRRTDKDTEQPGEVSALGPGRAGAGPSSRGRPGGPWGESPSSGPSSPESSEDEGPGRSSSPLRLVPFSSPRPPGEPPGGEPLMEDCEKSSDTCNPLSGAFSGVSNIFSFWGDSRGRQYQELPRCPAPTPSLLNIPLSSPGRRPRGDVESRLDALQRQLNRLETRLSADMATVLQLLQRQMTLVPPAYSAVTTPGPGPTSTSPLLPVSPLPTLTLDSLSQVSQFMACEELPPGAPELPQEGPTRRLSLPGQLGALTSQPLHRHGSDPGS
Sequence of Aurora kinase B (Q96GD4 whole entry): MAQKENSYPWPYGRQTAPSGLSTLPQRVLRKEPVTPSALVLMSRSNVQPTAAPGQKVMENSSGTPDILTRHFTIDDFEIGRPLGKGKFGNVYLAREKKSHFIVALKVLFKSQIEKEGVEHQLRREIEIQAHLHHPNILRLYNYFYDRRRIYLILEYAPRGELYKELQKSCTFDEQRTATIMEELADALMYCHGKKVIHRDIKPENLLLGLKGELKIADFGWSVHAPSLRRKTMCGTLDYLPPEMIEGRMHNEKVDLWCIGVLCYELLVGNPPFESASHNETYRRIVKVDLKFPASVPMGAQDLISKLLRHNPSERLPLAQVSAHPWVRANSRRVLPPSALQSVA
Sequence of CYP2C9 (P11712 whole entry): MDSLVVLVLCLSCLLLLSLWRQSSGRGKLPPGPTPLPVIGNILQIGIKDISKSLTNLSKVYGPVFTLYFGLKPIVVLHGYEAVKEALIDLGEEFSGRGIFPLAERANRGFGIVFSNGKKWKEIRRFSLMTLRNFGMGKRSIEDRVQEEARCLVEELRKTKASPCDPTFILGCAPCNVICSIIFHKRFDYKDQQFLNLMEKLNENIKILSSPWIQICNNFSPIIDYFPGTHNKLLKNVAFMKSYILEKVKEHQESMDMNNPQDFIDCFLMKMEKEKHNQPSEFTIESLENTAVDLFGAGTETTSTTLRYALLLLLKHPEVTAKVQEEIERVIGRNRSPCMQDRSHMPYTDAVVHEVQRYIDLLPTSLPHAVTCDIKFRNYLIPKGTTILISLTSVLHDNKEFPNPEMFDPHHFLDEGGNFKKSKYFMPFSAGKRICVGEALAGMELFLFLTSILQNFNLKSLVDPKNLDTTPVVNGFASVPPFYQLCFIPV

inhibition [4]	inhibition at 0.5 h, 10 µM [9] [%]	inhibition at 0.5 h, 10 µM [10] [%]	inhibition at 0.75 h, 10 µM [12] [%]	inhibition at 0.5 h, 10 µM [13] [%]	inhibition at 0.5 h, 10 µM [16] [%]	inhibition at 0.5 h, 10 µM [17] [%]	inhibition [20] [%]	SMILES	inhibition of growth at 50 µM [8] [%]	inhibition at 2 h, 10 µM [11] [%]	other results
10.2%	-4.06	-13.1	-14.2	7.46	-20.7	11.5	2.62	C/C(=N\NC(N)=S)c1ccc(N)cc1	51.8	6.38	viability at 72 h, 50 µM [1]: 113%; cytotoxicity at 6 h, 10 µM [2]: -5.04%; growth inhibition (GI) [3]: inactive; inhibition of growth at 50 µM [5]: 9.54%; Activity [6]: 75.17%; cell growth (% of control) at 48 h, 10 µM [7]: 83.1%; Activity [14]: 4.67%; PF [15]: 2.6; viability at 72 h, 100 µM [18]: 95.2%; cell growth (% of control) at 48 h, 10 µM [19]: 141%
20.1%	-24.4	-20.5	-7.72	-19.2	-30.2	-9.14	20.7	COc1ccc(/C=N/NC(N)=S)cc1OC		4.1	
inactive	-8.16	8.57	-5.27	4.24	-20.7	38.3	1.75	Cc1ccsc1/C=N/NC(N)=S	24.9	-5.98	viability at 72 h, 50 µM [1]: 95.8%; cytotoxicity at 6 h, 10 µM [2]: 2.15%; inhibition of growth at 50 µM ([3]; Lister 427, 72 h, read-out: GI): 17.3%; inhibition of growth at 50 µM [5]: 8.28%; Activity [6]: 34.17%; cell growth (% of control) at 48 h, 10 µM [7]: 85.4%; Activity [14]: 8.33%; PF [15]: 1.05; viability at 72 h, 100 µM [18]: 76%; cell growth (% of control) at 48 h, 10 µM [19]: 91.9%
								Nc1nnc(-c2ccc(Cl)c(Cl)c2)s1	23.4		
5.67%	-23.2	-8.91	-16.9	-19.8	-52.9	29.6	9.19	COc1ccccc1/C=N/NC(N)=S		5.91	
30.7%	-7.74	-9.48	-12.2	-7.51	-49.1	-6.6	56.5	NC(=S)N/N=C/c1ccc(O)c(O)c1		4.17	
								Nc1nnc(-c2ccco2)s1			growth inhibition (GI) [8]: inactive
								Nc1nnc(/C=C/c2ccccc2)s1	82		
								Nc1nnc(-c2ccc(-c3ccccc3)cc2)s1	31.2		
								COc1cc(-c2nnc(N)s2)cc(OC)c1OC			growth inhibition (GI) [8]: inactive
7.43%	-13.1	-6.6	-10.5	3.06	-39.5	-1.56	3.6	NC(=S)N/N=C/c1ccc(N)cc1		3.02	viability at 72 h, 50 µM [1]: 125%; cytotoxicity at 6 h, 10 µM [2]: -7.54%; growth inhibition (GI) [3]: inactive; inhibition of growth at 50 µM [5]: 38.6%; Activity [6]: 73.67%; cell growth (% of control) at 48 h, 10 µM [7]: 121%; growth inhibition (GI) [8]: inactive; Activity [14]: 4.33%; PF [15]: 2.58; viability at 72 h, 100 µM [18]: 74.4%; cell growth (% of control) at 48 h, 10 µM [19]: 125%
								Nc1nnc(-c2cccc(Br)c2)s1	41.6		
								COc1ccc(-c2cccc(-c3nnc(N)s3)c2)cc1OC	14.6		
9.78%	-9.76	22.2	-0.27	-7.31	-20.3	7.06	9.85	COc1cc(/C=N/NC(N)=S)ccc1O		6.07	
								Nc1nnc(-c2cccc(-c3ccccc3)c2)s1			growth inhibition (GI) [8]: inactive
								Nc1nnc(-c2ccc(OCc3ccc(Cl)c(Cl)c3)cc2)s1	14.5		
								Nc1nnc(-c2cccc(-c3ccc4c(c3)OCO4)c2)s1			growth inhibition (GI) [8]: inactive
								Nc1nnc(-c2ccc(O)c(O)c2)s1	16.6		
								COc1cccc(OC)c1-c1nnc(N)s1	27.1		
								COc1ccccc1-c1nnc(N)s1			growth inhibition (GI) [8]: inactive
19.6%	-24.4	-3.36	-5.27	-21.1	-42.9	-5.15	18.2	NC(=S)N/N=C/c1ccc(O)cc1		7.48	
								COc1ccc(-c2nnc(N)s2)cc1OC	30.2		
